The text below walks through data of ChEMBL document CHEMBL3124845, “Synthesis, neuronal activity and mechanisms of action of halogenated enaminones” (Eur J Med Chem, 2014).

Assay [1] concerns Hippocampus. The assay can be described thus: Anticonvulsant activity in Sprague-Dawley rat hippocampus assessed as inhibition of population spike amplitude at >= 100 uM preincubated for 6 mins followed by compound washout measured after 10 mins by […]. In kind it is functional, tissue-based. A digest of the protocol: (§1)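 Extracellular recording of population spikes in coronal hippocampal slices from male Sprague-Dawley rats (100–150 g), aCSF 29–31 C. Spike amplitude measured from the positive peak to the negative tip; readings taken in control, 6 min into compound and 10 min after washout. Concentration-response run up to […]; mean and standard error.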
Background: Patch clamp records ionic current or voltage across a cell membrane.

For assay [2], the system named is Hippocampus. The assay can be described thus: Anticonvulsant activity in Sprague-Dawley rat hippocampus assessed as inhibition of population spike amplitude at 10 uM preincubated for 6 mins followed by compound washout measured after 10 mins by […]. The assay is classed as functional. A digest of the protocol: as §1
For assay [3], the system named is Hippocampus. The assay can be described thus: Anticonvulsant activity in Sprague-Dawley rat hippocampus assessed as inhibition of population spike amplitude preincubated for 6 mins followed by compound washout measured after 10 mins by […]. In kind it is functional, tissue-based. A digest of the protocol: as §1
Assay [4] can be described thus: Anticonvulsant activity in Sprague-Dawley rat hippocampus CA1 pyramidal neurons assessed as suppression of action potential firing frequency at 10 uM by voltage-clamp electrophysiology relative to control. The assay is classed as functional, Pyramidal neuron. The conditions noted are these: in the assay text read “current-clamp” for “voltage-clamp”.
A short description of assay [5]: Anticonvulsant activity in Sprague-Dawley rat hippocampus CA1 pyramidal neurons assessed as suppression of EPSC amplitude at 10 uM by voltage-clamp electrophysiology in presence of GABA transaminase inhibitor vigabatrin. In kind it is functional, Pyramidal neuron.
Assay [6] deals with Mus musculus. The assay can be described thus: Anticonvulsant activity in CF1 mouse at <100 mg/kg, ip after 30 mins. In kind it is functional, organism-based. An outline of the steps: (§2)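 Male CF1 mice; compound dissolved or suspended in 30% polyethylene glycol 400, given intraperitoneally at 30, 100 and 300 mg/kg. Protection scored in maximal electroshock and subcutaneous pentylenetetrazole seizure tests, with rotorod for neurotoxicity, read at 30 min and 4 h after dosing.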

Assay [7] can be described thus: Anticonvulsant activity in Sprague-Dawley rat hippocampus CA1 pyramidal neurons assessed as suppression of EPSC amplitude at 10 uM by voltage-clamp electrophysiology in presence of GABA-B receptor antagonist CGP55845. In kind it is functional, Pyramidal neuron.
A short description of assay [8]: Anticonvulsant activity in Sprague-Dawley rat hippocampus CA1 pyramidal neurons assessed as suppression of EPSC amplitude at 10 uM at -60mV holding potential by voltage-clamp electrophysiology relative to control. The assay is classed as functional, Pyramidal neuron. An outline of the steps:
(§3)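 Coronal hippocampal slices ([…]) from halothane-anaesthetised male Sprague-Dawley rats (100–150 g), submerged in carbogenated aCSF at 29–31 C, 2–3 mL/min. Blind whole-cell patch of CA1 pyramidal cells with K-gluconate pipette solution (pH 7.3); voltage clamp near rest (60 mV). EPSCs evoked by afferent stimulation; two responses 30 s apart averaged; compound at […].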

For a further assay, the system named is Pyramidal neuron. The assay can be described thus: Anticonvulsant activity in Sprague-Dawley rat hippocampus CA1 pyramidal neurons assessed as suppression of EPSC amplitude at 10 uM at -60mV holding potential measured 15 to 20 mins post compound washout by voltage-clamp electrophysiology. In kind it is functional, cell-based. A digest of the protocol: as §3

In assay [9] the test system is Mus musculus. The assay can be described thus: Anticonvulsant activity in CF1 mouse at 100 to 300 mg/kg, ip after 30 mins. The assay is classed as functional, organism-based. A digest of the protocol: as §2

The source made the active and inactive calls. The calls are words filed in the database; no cut-off is given here.

In general, inhibition refers to the drop in the measured response relative to a control, in per cent. The EC50 is the concentration needed to bring the measured effect to its halfway point.

Regarding `CCOC(=O)C1C(=O)C=C(Nc2ccc(Cl)cc2Cl)CC1C` (stereo not drawn), in the assay on Hippocampus [1], the inhibition result is “inactive”. For the same molecule, in the assay with Hippocampus [2], the inhibition at 10 µM is -24.6%. For the same molecule, in the assay with Hippocampus [3], the EC50 stood at 10000 nM.

Consider `CC1CC(=O)C=C(Nc2ccc(Br)cc2Br)C1` (stereo not drawn), for which the inhibition entry in the assay with Hippocampus [1] was “inactive”. In the assay on Hippocampus [2], the inhibition at 10 µM amounted to 8%.

Take `COC(=O)C1C(=O)C=C(Nc2ccc(I)cc2I)CC1c1ccccc1` (stereo not drawn): the inhibition entry in the assay with Hippocampus [1] is “inactive”. The inhibition at 10 µM in the assay on Hippocampus [2] was 8.5%.

`CC1(C)CCC(Nc2ccc(Br)cc2Br)=CC1=O`: the inhibition entry in the assay with Hippocampus [1] is “inactive”. The inhibition at 10 µM in the assay with Hippocampus [2] was -18.2%.

For the molecule `CCOC(=O)C1CCC(Nc2ccc(Br)cc2Br)=CC1=O` (stereo not drawn), the inhibition entry in the assay with Hippocampus [1] was “inactive”. In addition, in the assay with Hippocampus [2], the inhibition at 10 µM came to 35%.

Turning to `CCOC(=O)C1C(=O)C=C(Nc2ccc(Br)cc2Br)CC1C` (stereo not drawn), the Activity in assay [4] is 76.3%; in assay [5], 3.9%; in assay [7], 16.6%; in assay [8], 47.5%. Further, the inhibition entry in the assay with Hippocampus [1] was “inactive”. The outcome in the assay with Mus musculus [6] and in the assay with Pyramidal neuron was Active. Also, in the assay with Hippocampus [2], the inhibition at 10 µM was -34.7%. Moreover, the concentration giving a half-maximal response (EC50) in the assay on Hippocampus [3] stood at 1900 nM. Also, the inhibition result in the assay with Hippocampus [3] is “Dose-dependent effect”.

For `COC(=O)C1C(=O)C=C(Nc2ccc(Br)cc2Br)CC1C` (stereo not drawn), the inhibition entry in the assay on Hippocampus [1] was “inactive”. Further, in the assay on Hippocampus [2], the inhibition at 10 µM was -25%. In the assay on Mus musculus [9], the outcome was Active.

As to `COC(=O)C1C(=O)C=C(Nc2ccc(Br)cc2Br)CC1c1ccccc1` (stereo not drawn), the Activity was 39.2% in assay [4], 40% in [5], 16.6% in assay [7] and 31.2% in [8]. In addition, the inhibition result in the assay on Hippocampus [1] is “inactive”. Further, the outcome with Mus musculus [6] and with Pyramidal neuron was Active. Also, in the assay on Hippocampus [2], the inhibition at 10 µM was -72.2%. In addition, in the assay with Hippocampus [3], the 50% effective concentration (EC50) came out at 2100 nM. Further, in the assay with Hippocampus [3], the inhibition result was “Dose-dependent effect”.

With `CCOC(=O)C1C(=O)C=C(Nc2ccc(I)cc2I)CC1c1ccccc1` (stereo not drawn), in the assay with Hippocampus [1], the inhibition entry was “inactive”. In addition, the inhibition at 10 µM with Hippocampus [2] came to 4%.

As for `O=C1C=C(Nc2ccc(Br)cc2Br)CCC1`, the inhibition entry in the assay on Hippocampus [1] was “inactive”. Moreover, in the assay on Hippocampus [2], the inhibition at 10 µM was -23.7%.
